# Data reported in ChEMBL document CHEMBL3804768, “Structure-Activity Relationship Studies of Mitogen Activated Protein Kinase Interacting Kinase (MNK) 1 and 2 and BCR-ABL1 Inhibitors Targeting Chronic Myeloid Leukemic Cells” (J Med Chem, 2016).
# Activity calls are given as the source filed them. The rule behind the calls is not given here.
# Experiments:
# [1] = target: Tyrosine-protein kinase ABL1 (Homo sapiens, UniProt P00519, T315I); test: Inhibition of full length human recombinant N-terminal His-tagged ABL (2 to 1130 residues) T315I mutant expressed in baculovirus expression system using FL-peptide 2 substrate preincubated for 10 mins followed by substrate addition measured after 60 mins by mobility shift assay
# In short: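 Buffer is 100 mM HEPES pH 7.5, 10 mM MgCl2, 0.004% Tween 20, 1 mM DTT, 0.003% Brij L23. Enzyme and compound sit 10 min before ATP/substrate is added. The reaction runs 60 min at room temperature, is stopped with 10 mM EDTA, and is read by mobility shift.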
# [2] = Plasma protein binding in human; assay type: ADME, cell-free; details: read-out: PPB (converted)
# Mus musculus = test: In vivo inhibition of MNK1/MNK2 in NOD-SCID mouse tumor xenografted with human K562 cells over expressing eIF4E assessed as inhibition of eIF4E phosphorylation at Ser209 at 50 mg/kg, po qd adminstered through oral gavage measured 4 hrs post dose by AlphaScreen SureFire assay; assay type: functional, organism-based
# In short: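 Tumors were excised after the final day-14 oral dose (50 mg/kg) and flash frozen, then homogenized in SureFire lysis buffer with protease and phosphatase inhibitors. Lysate protein was normalized to 0.5 mg/mL by A280. Phospho-eIF4E Ser209 was read by AlphaScreen SureFire with 2 h acceptor and 2 h donor incubations at room temperature. Inhibition was calculated against the 0 h control signal.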
# [3] = Oral bioavailability in CD1 mouse at 50 mg/kg; assay type: ADME, organism-based; details: in vivo
# [4] = target: Fibroblast growth factor receptor 2 (Homo sapiens, UniProt P21802); test: Inhibition of human recombinant FGFR2 expressed in sf21 cells using Poly(Glu:Tyr) as substrate in presence of [gamma32P]ATP
# Sequence of Fibroblast growth factor receptor 2 (P21802 whole entry): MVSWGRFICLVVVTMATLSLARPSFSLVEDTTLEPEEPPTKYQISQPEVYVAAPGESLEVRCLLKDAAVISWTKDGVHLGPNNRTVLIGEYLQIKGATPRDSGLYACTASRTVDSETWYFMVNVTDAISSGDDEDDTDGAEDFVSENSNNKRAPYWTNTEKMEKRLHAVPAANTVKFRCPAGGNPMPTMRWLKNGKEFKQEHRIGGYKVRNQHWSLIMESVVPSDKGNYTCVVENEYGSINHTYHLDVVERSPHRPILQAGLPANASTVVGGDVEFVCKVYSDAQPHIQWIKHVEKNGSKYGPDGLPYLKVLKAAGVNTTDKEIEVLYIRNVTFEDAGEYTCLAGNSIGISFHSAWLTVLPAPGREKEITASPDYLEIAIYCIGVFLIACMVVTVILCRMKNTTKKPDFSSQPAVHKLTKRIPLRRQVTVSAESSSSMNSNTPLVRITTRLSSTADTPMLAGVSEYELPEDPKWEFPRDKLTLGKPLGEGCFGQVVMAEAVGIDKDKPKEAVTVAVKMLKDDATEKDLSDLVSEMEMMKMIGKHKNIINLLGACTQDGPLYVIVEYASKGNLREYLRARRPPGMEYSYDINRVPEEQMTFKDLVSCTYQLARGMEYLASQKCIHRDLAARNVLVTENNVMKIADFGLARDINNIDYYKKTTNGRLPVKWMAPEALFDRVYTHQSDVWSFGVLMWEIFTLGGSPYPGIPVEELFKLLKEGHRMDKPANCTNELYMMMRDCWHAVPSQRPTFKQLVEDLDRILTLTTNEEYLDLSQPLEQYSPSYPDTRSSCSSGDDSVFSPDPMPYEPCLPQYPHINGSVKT
# K562 [5] = test: Antiproliferative activity against human K562 cells over expressing eIF4E after 48 hrs by Cell-Titer-Glo luminescent cell viability assay; assay type: functional; details: K562, 48 h
# In short: (§1)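 Cells seeded at 5000 per well in growth medium, exposed to serial doses from 0.003 μM to 50 μM for 48 h at 37 °C, 5% CO2. Viability was read by CellTiter-Glo luminescence and GI50 taken from the dose-response curve. Dose response was run in triplicate and the curve repeated twice. K562 eIF4E-overexpressing cells were cultured in RPMI with 10% FBS.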
# [6] = target: Platelet-derived growth factor receptor beta (Homo sapiens, UniProt P09619); test: Inhibition of human recombinant PDGFRbeta expressed in sf21 cells using Poly(Glu:Tyr) as substrate in presence of [gamma32P]ATP
# K562 [7] = test: Antiproliferative activity against human K562 cells after 48 hrs by Cell-Titer-Glo luminescent cell viability assay; assay type: functional; details: K562, 48 h; in short: as §1
# [8] = target: Platelet-derived growth factor receptor alpha (Homo sapiens, UniProt P16234); test: Inhibition of human recombinant PDGFRalpha expressed in sf21 cells at 1 uM using Poly(Glu:Tyr) as substrate in presence of [gamma32P]ATP
# [9] = Antiproliferative activity against human EM2 cells after 48 hrs by Cell-Titer-Glo luminescent cell viability assay; assay type: functional; details: EM-2, 48 h; in short: as §1
# [10] = target: Proto-oncogene tyrosine-protein kinase receptor Ret (Homo sapiens, UniProt P07949); test: Inhibition of human recombinant RET expressed in sf21 cells at 1 uM using Poly(Glu:Tyr) as substrate in presence of [gamma32P]ATP
# Sequence of Proto-oncogene tyrosine-protein kinase receptor Ret (P07949 whole entry, the tested form may be a part): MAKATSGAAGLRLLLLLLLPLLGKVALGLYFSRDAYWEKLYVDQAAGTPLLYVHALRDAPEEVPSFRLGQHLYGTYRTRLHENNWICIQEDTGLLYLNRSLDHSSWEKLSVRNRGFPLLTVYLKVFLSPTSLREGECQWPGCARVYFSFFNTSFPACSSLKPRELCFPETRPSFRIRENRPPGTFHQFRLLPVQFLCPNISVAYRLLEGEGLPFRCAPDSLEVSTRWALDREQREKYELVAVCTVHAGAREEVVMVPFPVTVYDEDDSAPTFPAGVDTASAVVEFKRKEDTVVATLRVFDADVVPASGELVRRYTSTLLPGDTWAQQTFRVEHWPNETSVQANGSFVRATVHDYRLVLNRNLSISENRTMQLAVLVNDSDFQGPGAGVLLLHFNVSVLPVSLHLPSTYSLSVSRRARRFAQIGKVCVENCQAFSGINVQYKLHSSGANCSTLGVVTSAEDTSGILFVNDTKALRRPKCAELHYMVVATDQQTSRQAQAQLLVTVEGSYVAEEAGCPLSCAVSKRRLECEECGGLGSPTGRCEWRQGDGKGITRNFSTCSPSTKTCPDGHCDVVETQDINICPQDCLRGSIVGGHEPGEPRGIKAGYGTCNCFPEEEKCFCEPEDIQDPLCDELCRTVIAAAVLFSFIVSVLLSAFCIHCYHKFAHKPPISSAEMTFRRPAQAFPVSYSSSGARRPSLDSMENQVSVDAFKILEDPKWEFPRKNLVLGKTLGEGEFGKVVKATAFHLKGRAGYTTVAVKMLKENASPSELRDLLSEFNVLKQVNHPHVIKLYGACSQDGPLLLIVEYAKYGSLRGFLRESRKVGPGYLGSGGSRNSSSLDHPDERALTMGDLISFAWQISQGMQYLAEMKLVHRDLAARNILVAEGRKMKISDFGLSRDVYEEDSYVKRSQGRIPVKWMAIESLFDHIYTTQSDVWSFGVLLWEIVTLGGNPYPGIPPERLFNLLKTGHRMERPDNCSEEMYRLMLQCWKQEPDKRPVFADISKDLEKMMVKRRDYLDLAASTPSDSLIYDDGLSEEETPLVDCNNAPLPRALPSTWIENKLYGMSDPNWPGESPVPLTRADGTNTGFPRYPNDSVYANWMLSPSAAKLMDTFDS
# [11] = target: MAP kinase-interacting serine/threonine-protein kinase 1 (Homo sapiens, UniProt Q9BUB5); test: Inhibition of N-terminal GST-tagged MNK1 kinase domain (37 to 341 residues) (unknown origin) expressed in Escherichia coli BL21(DE3) cells using JH3 peptide substrate preincubated for 10 mins followed by substrate addition measured after 60 mins by mobility shift assay
# Sequence of MAP kinase-interacting serine/threonine-protein kinase 1 (Q9BUB5 whole entry, the tested form may be a part): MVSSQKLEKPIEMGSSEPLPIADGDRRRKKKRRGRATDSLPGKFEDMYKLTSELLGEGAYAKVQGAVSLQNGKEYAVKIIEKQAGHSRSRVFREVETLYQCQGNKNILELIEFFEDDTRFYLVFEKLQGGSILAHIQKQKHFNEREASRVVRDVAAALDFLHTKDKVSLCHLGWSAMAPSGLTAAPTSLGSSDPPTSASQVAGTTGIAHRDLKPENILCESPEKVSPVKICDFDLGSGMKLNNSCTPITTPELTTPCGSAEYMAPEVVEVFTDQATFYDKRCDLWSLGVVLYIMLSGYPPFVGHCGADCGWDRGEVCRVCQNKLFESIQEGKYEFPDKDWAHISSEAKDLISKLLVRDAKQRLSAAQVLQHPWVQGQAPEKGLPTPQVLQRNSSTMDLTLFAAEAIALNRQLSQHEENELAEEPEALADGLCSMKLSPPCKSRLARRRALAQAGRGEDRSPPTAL
# [12] = Thermodynamic solubility in pH 4 pION buffer at 500 uM incubated for 18 hrs by UV-spectrophotometry; assay type: physicochemical; details: read-out: Therm_solubility
# [13] = Antiproliferative activity against human JURL-MK1 cells after 48 hrs by Cell-Titer-Glo luminescent cell viability assay; assay type: functional; details: JURL-MK1, 48 h
# [14] = Cmax in CD1 mouse at 50 mg/kg, po; assay type: ADME, organism-based; set-up: dose 50 mg/kg, route oral; details: in vivo
# [15] = target: Tyrosine-protein kinase ABL1 (Homo sapiens) (UniProt P00519); test: Inhibition of ABL1 in human K562 cells over expressing eIF4E assessed as reduction in phosphorylation of Crkl at Tyr207 after 24 hrs by Western blot analysis; assay type: cell-based
# In short: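 K562 eIF4E-overexpressing cells were treated at 100, 500 and 1000 nM for 24 h and lysed in RIPA buffer with SDS and protease/phosphatase inhibitors. Equal protein was resolved on 4-12% Bis-Tris gels and blotted to PVDF, with blocking in 5% BSA/PBST. The blot was probed overnight at 4 °C with a Bcr/Abl activity antibody cocktail for Crkl and phospho-Crkl Tyr207, and detected by ECL chemiluminescence.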
# Bcr/Abl fusion protein = Bcr/Abl fusion protein (Homo sapiens, UniProt P00519); test: Inhibition of BCR fused full length human recombinant N-terminal His-tagged ABL (2 to 1130 residues) expressed in baculovirus expression system using FL-peptide 2 substrate preincubated for 10 mins followed by substrate addition measured after 60 mins by mobility shift assay
# [16] = Permeability of compound by PAMPA; assay type: ADME; details: read-out: permeability
# K562 [17] = test: Antitumor activity against human K562 cells over expressing eIF4E xenografted in po dosed NOD-SCID mouse assessed as tumor growth inhibition administered qd through oral gavage for 14 days; assay type: functional, organism-based
# In short: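 Female SCID mice, 7-10 weeks old, received 1 x 10^7 K562 eIF4E-overexpressing cells subcutaneously. At tumor volumes of 75-245 mm³ (w²×l/2) mice were randomized and gavaged once daily for 14 days at 10 mL/kg.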
# [18] = Thermodynamic solubility in pH 7 pION buffer at 500 uM incubated for 18 hrs by UV-spectrophotometry; assay type: physicochemical; details: read-out: Therm_solubility
# [19] = target: T1, Mast/stem cell growth factor receptor Kit (Homo sapiens, UniProt P10721); test: Inhibition of human recombinant c-KIT expressed in insect cells using Poly(Glu:Tyr) as substrate in presence of [gamma32P]ATP
# T1 sequence (P10721 whole entry): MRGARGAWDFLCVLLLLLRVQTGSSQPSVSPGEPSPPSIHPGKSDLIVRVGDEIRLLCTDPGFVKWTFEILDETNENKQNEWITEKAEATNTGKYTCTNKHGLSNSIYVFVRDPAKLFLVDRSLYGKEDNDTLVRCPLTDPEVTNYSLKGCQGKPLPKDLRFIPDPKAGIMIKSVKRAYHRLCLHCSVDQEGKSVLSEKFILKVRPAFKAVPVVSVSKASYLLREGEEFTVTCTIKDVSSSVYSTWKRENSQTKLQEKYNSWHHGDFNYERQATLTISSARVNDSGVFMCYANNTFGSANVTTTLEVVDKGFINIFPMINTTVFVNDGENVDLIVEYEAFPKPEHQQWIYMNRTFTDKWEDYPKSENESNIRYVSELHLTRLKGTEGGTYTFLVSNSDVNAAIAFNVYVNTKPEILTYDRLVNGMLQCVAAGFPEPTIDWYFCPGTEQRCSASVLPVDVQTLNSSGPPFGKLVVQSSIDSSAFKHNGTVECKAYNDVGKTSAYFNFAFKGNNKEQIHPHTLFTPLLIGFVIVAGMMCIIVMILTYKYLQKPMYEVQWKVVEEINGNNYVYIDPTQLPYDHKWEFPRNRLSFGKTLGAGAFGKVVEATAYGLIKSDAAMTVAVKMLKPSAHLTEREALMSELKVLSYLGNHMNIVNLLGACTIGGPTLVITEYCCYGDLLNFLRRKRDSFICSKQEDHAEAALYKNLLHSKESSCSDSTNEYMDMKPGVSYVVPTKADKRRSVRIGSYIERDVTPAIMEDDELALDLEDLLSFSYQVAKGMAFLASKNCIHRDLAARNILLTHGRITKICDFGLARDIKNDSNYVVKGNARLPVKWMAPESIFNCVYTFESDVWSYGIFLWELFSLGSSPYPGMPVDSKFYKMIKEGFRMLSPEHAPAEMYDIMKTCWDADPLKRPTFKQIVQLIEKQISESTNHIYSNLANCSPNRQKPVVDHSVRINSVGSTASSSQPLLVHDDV
# [20] = AUC in CD1 mouse at 50 mg/kg, po; assay type: ADME, organism-based; details: in vivo
# [21] = target: T1, Mast/stem cell growth factor receptor Kit; test: Inhibition of human recombinant c-KIT expressed in insect cells at 1 uM using Poly(Glu:Tyr) as substrate in presence of [gamma32P]ATP
# [22] = target: Receptor-type tyrosine-protein kinase FLT3 (Homo sapiens) (UniProt P36888); test: Inhibition of human recombinant FLT3 expressed in sf21 cells at 1 uM using Poly(Glu:Tyr) as substrate in presence of [gamma32P]ATP
# Sequence of Receptor-type tyrosine-protein kinase FLT3 (Homo sapiens) (P36888 whole entry): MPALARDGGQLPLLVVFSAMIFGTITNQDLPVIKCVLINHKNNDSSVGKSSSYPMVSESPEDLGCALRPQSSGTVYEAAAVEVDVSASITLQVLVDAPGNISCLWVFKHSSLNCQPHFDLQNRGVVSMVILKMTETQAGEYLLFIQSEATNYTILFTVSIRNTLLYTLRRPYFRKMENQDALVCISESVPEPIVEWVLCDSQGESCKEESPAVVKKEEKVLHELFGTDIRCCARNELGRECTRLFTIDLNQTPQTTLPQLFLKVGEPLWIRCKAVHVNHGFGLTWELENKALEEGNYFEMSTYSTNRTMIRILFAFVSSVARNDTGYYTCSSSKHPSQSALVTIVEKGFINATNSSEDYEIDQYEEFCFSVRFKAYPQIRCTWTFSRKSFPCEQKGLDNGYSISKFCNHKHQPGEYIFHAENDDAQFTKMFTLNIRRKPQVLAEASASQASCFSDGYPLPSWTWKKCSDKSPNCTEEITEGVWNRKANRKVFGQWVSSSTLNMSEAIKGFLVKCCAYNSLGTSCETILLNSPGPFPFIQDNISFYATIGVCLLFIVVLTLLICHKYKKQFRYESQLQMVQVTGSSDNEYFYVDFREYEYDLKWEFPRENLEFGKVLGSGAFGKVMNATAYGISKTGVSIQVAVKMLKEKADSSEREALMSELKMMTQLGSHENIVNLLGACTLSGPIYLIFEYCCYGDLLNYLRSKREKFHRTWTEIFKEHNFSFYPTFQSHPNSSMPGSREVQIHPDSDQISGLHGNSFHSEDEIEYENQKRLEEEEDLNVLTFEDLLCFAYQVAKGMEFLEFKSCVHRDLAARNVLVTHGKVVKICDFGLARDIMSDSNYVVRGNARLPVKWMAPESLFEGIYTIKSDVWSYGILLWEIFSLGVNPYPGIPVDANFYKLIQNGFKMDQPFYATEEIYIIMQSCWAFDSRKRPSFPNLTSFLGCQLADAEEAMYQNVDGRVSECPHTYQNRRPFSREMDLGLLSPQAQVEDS
# Cytochrome P450 2D6 = Cytochrome P450 2D6 (Homo sapiens, UniProt P10635); test: Inhibition of CYP2D6 (unknown origin); assay type: ADME
# Sequence of Cytochrome P450 2D6 (P10635 whole entry): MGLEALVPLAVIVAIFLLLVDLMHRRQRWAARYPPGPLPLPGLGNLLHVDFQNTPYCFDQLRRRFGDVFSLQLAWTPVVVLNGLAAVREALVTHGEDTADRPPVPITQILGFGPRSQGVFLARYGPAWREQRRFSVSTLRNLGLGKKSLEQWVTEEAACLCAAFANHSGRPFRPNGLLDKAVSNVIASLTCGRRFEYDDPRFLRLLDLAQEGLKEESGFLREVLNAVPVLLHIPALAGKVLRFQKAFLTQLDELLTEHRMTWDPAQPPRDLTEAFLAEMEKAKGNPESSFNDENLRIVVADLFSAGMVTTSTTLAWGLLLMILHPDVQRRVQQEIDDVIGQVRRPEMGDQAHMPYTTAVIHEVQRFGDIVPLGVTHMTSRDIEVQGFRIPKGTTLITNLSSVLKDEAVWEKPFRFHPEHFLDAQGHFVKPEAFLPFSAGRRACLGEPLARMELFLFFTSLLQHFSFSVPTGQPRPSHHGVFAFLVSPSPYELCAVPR
# [23] = Antiproliferative activity against human BV173 cells after 48 hrs by Cell-Titer-Glo luminescent cell viability assay; assay type: functional; details: BV-173, 48 h; in short: as §1
SMILES,IC50 [1],fraction unbound [2],inhibition (Mus musculus),bioavailability [3],IC50 [4],GI50 (K562 [5]),IC50 [6],GI50 (K562 [7]),inhibition [8],GI50 [9],inhibition [10],IC50 [11],"solubility thermodynamic at 18 h, 500 µM [12]",GI50 [13],Cmax [14],inhibition [15],IC50 (Bcr/Abl fusion protein),Papp [16],TGI (K562 [17]),"solubility thermodynamic at 18 h, 500 µM [18]",also measured
CCN1CCN(Cc2ccc(NC(=O)CNc3ccc(-c4ccc(NC(=O)C5CC5)nc4)cc3)cc2C(F)(F)F)CC1,50 nM,0.0008,Active,80%,930 nM,51 nM,1080 nM,58 nM,> 99%,15 nM,> 99%,2520 nM,128 µg/mL,30 nM,2490 ng/mL,Dose-dependent effect,89 nM,34.5 ×10⁻⁶ cm/s,Dose-dependent effect,0.1 µg/mL,IC50 [19]: 888 nM; AUC [20]: 14300 ng·h/mL; inhibition [21]: > 99%; inhibition [22]: > 99%; IC50 (Cytochrome P450 2D6): > 30000 nM; GI50 [23]: 30 nM
CN1CCN(Cc2ccc(NC(=O)CNc3ccc(-c4ccc(NC(=O)C5CC5)nc4)cc3F)cc2C(F)(F)F)CC1,20 nM,0.0022,Active,31%,272 nM,12 nM,1050 nM,12 nM,> 99%,1 nM,> 99%,200 nM,183 µg/mL,1 nM,1210 ng/mL,Dose-dependent effect,10 nM,30.6 ×10⁻⁶ cm/s,Dose-dependent effect,3.8 µg/mL,IC50 [19]: 1510 nM; AUC [20]: 5130 ng·h/mL; inhibition [21]: > 99%; inhibition [22]: > 99%; IC50 (Cytochrome P450 2D6): > 30000 nM; GI50 [23]: 1 nM
